ChEMBL document CHEMBL1146217, “Growth inhibition of Mycobacterium bovis, Mycobacterium tuberculosis and Mycobacterium avium in vitro: effect of 1-beta-D-2'-arabinofuranosyl and 1-(2'-deoxy-2'-fluoro-beta-D-2'-ribofuranosyl) pyrimidine nucleoside analogs” (J Med Chem, 2007)
In brackets after ≈: the same amount, converted by molar mass.

Assays:
Staphylococcus aureus [1] = test: Antibacterial activity against Staphylococcus aureus ATCC 25923 after 16 to 20 hrs by broth microdilution method; type: functional
How it was run: (§1)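 Broth microdilution MIC. Exponentially growing bacteria diluted in sterile liquid medium to a final inoculum of 1 × 10⁴ CFU/mL. Cultured with compound dilutions for 16-20 h; compounds tested at 100, 50, 10 and 1 µg/mL. MIC taken as the concentration giving 100% inhibition of bacterial growth.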

Mycobacterium avium [2] = test: Antimycobacterial activity against Mycobacterium avium ATCC 25291 by microplate Alamar blue assay; type: functional
How it was run: (§2)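 Same alamar blue microplate setup (7H9GC, 2.5 × 10⁵ CFU/mL, 6 days, then dye read after about 24 h), using 2-fold compound dilutions. MIC90 is the lowest concentration giving about 90% inhibition relative to bacteria-only wells after background subtraction. Visual MIC is the lowest concentration preventing the blue-to-pink change.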

[3] = system: Mycobacterium tuberculosis; test: Antimycobacterial activity against Mycobacterium tuberculosis H37Ra by microplate Alamar blue assay; type: functional; how it was run: as §2
Salmonella typhimurium [4] = test: Antibacterial activity against Salmonella Typhimurium after 16 to 20 hrs by broth microdilution method; type: functional, Salmonella enterica subsp. enterica serovar Typhimurium; settings: for MIC: Salmonella enterica; how it was run: as §1
Proteus vulgaris = test: Antibacterial activity against Proteus vulgaris ATCC 49132 after 16 to 20 hrs by broth microdilution method; type: functional; how it was run: as §1
[5] = system: Mycobacterium tuberculosis; test: Antimycobacterial activity against Mycobacterium tuberculosis H37Ra at 100 ug/mL by microplate Alamar blue assay; type: functional
How it was run: (§3)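 MABA with M. bovis BCG, M. tuberculosis H37Ra or M. avium ATCC 25291. DMSO stocks (10 mg/mL) diluted in 7H9GC; final inoculum 2.5 × 10⁵ CFU/mL. Incubated 6 days, then alamar blue plus Tween 80 added and read by fluorescence after about 24 h. […]. Tested in triplicate at 100, 50, 10 and 1 µg/mL; two experiments, mean reported.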

Streptococcus pyogenes [6] = test: Antibacterial activity Streptococcus pyogenes ATCC 19615 after 16 to 20 hrs by broth microdilution method; type: functional; how it was run: as §1
Escherichia coli [7] = test: Antibacterial activity against Escherichia coli ATCC 25922 after 16 to 20 hrs by broth microdilution method; type: functional; settings: for MIC: Escherichia coli, ATCC 25922; how it was run: as §1
Enterococcus faecalis [8] = test: Antibacterial activity Enterococcus faecalis ATCC 29212 after 16 to 20 hrs by broth microdilution method; type: functional; how it was run: as §1
Mycobacterium avium [9] = test: Antimycobacterial activity against Mycobacterium avium ATCC 25291 at 100 ug/mL by microplate Alamar blue assay; type: functional; how it was run: as §3
[10] = system: Mycobacterium tuberculosis; test: Antimycobacterial activity against Mycobacterium tuberculosis H37Ra at 1ug/mL by microplate Alamar blue assay; type: functional; how it was run: as §3
Streptococcus pneumoniae [11] = test: Antibacterial activity Streptococcus pneumoniae ATCC 49619 after 16 to 20 hrs by broth microdilution method; type: functional; how it was run: as §1
Pseudomonas aeruginosa [12] = test: Antibacterial activity against Pseudomonas aeruginosa […] after 16 to 20 hrs by broth microdilution method; type: functional; settings: for MIC: Pseudomonas aeruginosa, ATCC 13048; how it was run: as §1
[13] = system: Staphylococcus epidermidis; test: Antibacterial activity against Staphylococcus epidermidis ATCC 14990 after 16 to 20 hrs by broth microdilution method; type: functional; how it was run: as §1
Vero = test: Toxicity against Vero cells after 3 days by MTT test; type: cell-based; settings: chlorocebus sabaeus, 72 h
How it was run: (§4)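 MTT viability assay. Vero or HFF cells seeded at 2.5 × 10⁵ cells/well and left to attach 6-8 h. Exposed to compound at 100, 50, 25, 12.5, 6.3 and 1.5 µg/mL for 3 days at 37 °C, with a DMSO control. MTT added for 4 h, then solubilized overnight; absorbance read at 560-650 nm.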

Bacillus subtilis [14] = test: Antibacterial activity against Bacillus subtilis ATCC 6633 after 16 to 20 hrs by broth microdilution method; type: functional; how it was run: as §1
Mycobacterium avium [15] = test: Antimycobacterial activity against Mycobacterium avium ATCC 25291 at 50 ug/mL by microplate Alamar blue assay; type: functional; how it was run: as §3
Klebsiella aerogenes [16] = test: Antibacterial activity against Enterobacter aerogenes after 16 to 20 hrs by broth microdilution method; type: functional; settings: for MIC: Klebsiella aerogenes; how it was run: as §1
Listeria monocytogenes [17] = test: Antibacterial activity Listeria monocytogenes ATCC 15313 after 16 to 20 hrs by broth microdilution method; type: functional; how it was run: as §1
[18] = Toxicity against human foreskin fibroblast cells after 3 days by MTT test; type: cell-based; how it was run: as §4
[19] = system: Mycobacterium tuberculosis; test: Antimycobacterial activity against Mycobacterium tuberculosis H37Ra at 50 ug/mL by microplate Alamar blue assay; type: functional; how it was run: as §3
[20] = system: Mycobacterium tuberculosis; test: Antimycobacterial activity against Mycobacterium tuberculosis H37Ra at 10 ug/mL by microplate Alamar blue assay; type: functional; how it was run: as §3
Mycobacterium avium [21] = test: Antimycobacterial activity against Mycobacterium avium ATCC 25291 at 2 ug/mL by microplate Alamar blue assay; type: functional
Escherichia coli [22] = test: Antibacterial activity against Escherichia coli ATCC 25922 at 1 ug/ml after 16 to 20 hrs by broth microdilution method; type: functional
Staphylococcus aureus [23] = test: Antibacterial activity against Staphylococcus aureus ATCC 25923 at 1 ug/ml after 16 to 20 hrs by broth microdilution method; type: functional
Listeria monocytogenes [24] = test: Antibacterial activity Listeria monocytogenes ATCC 15313 at 1 ug/ml after 16 to 20 hrs by broth microdilution method; type: functional
Streptococcus pyogenes [25] = test: Antibacterial activity Streptococcus pyogenes ATCC 19615 at 1 ug/ml after 16 to 20 hrs by broth microdilution method; type: functional
Pseudomonas aeruginosa [26] = test: Antibacterial activity against Pseudomonas aeruginosa […] at 1 ug/ml after 16 to 20 hrs by broth microdilution method; type: functional
Salmonella typhimurium [27] = test: Antibacterial activity against Salmonella Typhimurium at 1 ug/ml after 16 to 20 hrs by broth microdilution method; type: functional, Salmonella enterica subsp. enterica serovar Typhimurium; settings: Salmonella enterica
[28] = system: Staphylococcus epidermidis; test: Antibacterial activity against Staphylococcus epidermidis ATCC 14990 at 1 ug/ml after 16 to 20 hrs by broth microdilution method; type: functional
Klebsiella aerogenes [29] = test: Antibacterial activity against Enterobacter aerogenes at 1 ug/ml after 16 to 20 hrs by broth microdilution method; type: functional
Bacillus subtilis [30] = test: Antibacterial activity against Bacillus subtilis ATCC 6633 at 1 ug/ml after 16 to 20 hrs by broth microdilution method; type: functional
Enterococcus faecalis [31] = test: Antibacterial activity Enterococcus faecalis ATCC 29212 at 1 ug/ml after 16 to 20 hrs by broth microdilution method; type: functional
Streptococcus pneumoniae [32] = test: Antibacterial activity Streptococcus pneumoniae ATCC 49619 at 1 ug/ml after 16 to 20 hrs by broth microdilution method; type: functional

SMILES | Inhibition (Staphylococcus aureus [1]) | MIC90 (Mycobacterium avium [2]) | MIC90 [3] | MIC (Salmonella typhimurium [4]) | MIC (Proteus vulgaris) | Inhibition (Streptococcus pyogenes [6]) | MIC (Escherichia coli [7]) | Inhibition (Enterococcus faecalis [8]) | Inhibition (Streptococcus pneumoniae [11]) | MIC (Pseudomonas aeruginosa [12]) | Inhibition [13] | MIC (Klebsiella aerogenes [16]) | Inhibition (Listeria monocytogenes [17]) | inhibition at 2 µg/mL (Mycobacterium avium [21]) | Inhibition (Salmonella typhimurium [4]) | inhibition at 1 µg/mL (Listeria monocytogenes [24]) | inhibition at 1 µg/mL (Streptococcus pyogenes [25]) | Inhibition (Bacillus subtilis [14]) | inhibition at 1 µg/mL (Salmonella typhimurium [27]) | inhibition at 1 µg/mL [28] | further results
CCCCCCCCCCCC#Cc1cn([C@@H]2O[C@H](CO)[C@@H](O)[C@H]2F)c(=O)[nH]c1=O | 100% | 50 mg/L (≈ 118 µM) | 1 mg/L (≈ 2.36 µM) | > 100 mg/L | > 100 mg/L | 100% | > 100 mg/L | 100% | 100% | > 100 mg/L | 100% | > 100 mg/L | 100% |  |  |  |  |  |  |  | MIC (Staphylococcus aureus [1]; Staphylococcus aureus, ATCC 25923): 100 mg/L (≈ 236 µM); inhibition at 100 µg/mL [5]: 100%; MIC (Streptococcus pyogenes [6]; Streptococcus pyogenes, ATCC 19615): 100 mg/L (≈ 236 µM); MIC (Enterococcus faecalis [8]; Enterococcus faecalis, ATCC 29212): 100 mg/L (≈ 236 µM); inhibition at 100 µg/mL (Mycobacterium avium [9]): 100%; inhibition at 1 µg/mL [10]: 90%; MIC (Streptococcus pneumoniae [11]; Streptococcus pneumoniae, ATCC 49619): 100 mg/L (≈ 236 µM); MIC ([13]; Staphylococcus epidermidis, ATCC 14990): 100 mg/L (≈ 236 µM); CC10 (Vero): > 100 mg/L; MIC (Bacillus subtilis [14]; Bacillus subtilis, ATCC 6633): > 100 mg/L; inhibition at 50 µg/mL (Mycobacterium avium [15]): 50%; MIC (Listeria monocytogenes [17]; Listeria monocytogenes, ATCC 15313): 100 mg/L (≈ 236 µM); CC50 at 72 h [18]: > 100 mg/L; inhibition at 50 µg/mL [19]: 100%; inhibition at 10 µg/mL [20]: 100%
CC[C@H]1OC(=O)[C@H](C)[C@@H](O[C@H]2C[C@@](C)(OC)[C@@H](O)[C@H](C)O2)[C@H](C)[C@@H](O[C@@H]2O[C@H](C)C[C@H](N(C)C)[C@H]2O)[C@](C)(OC)C[C@@H](C)C(=O)[C@H](C)[C@@H](O)[C@]1(C)O [CLARITHROMYCIN] |  | 2 mg/L (≈ 2.67 µM) |  |  |  |  |  |  |  |  |  |  |  | 95% |  |  |  |  |  |  | 
CO[C@H]1/C=C/O[C@@]2(C)Oc3c(C)c(O)c4c(O)c(c(/C=N/N5CCN(C)CC5)c(O)c4c3C2=O)NC(=O)/C(C)=C\C=C\[C@H](C)[C@H](O)[C@@H](C)[C@@H](O)[C@@H](C)[C@H](OC(C)=O)[C@@H]1C [RIFAMPIN] | 100% | 2 mg/L (≈ 2.43 µM) | 0.5 mg/L (≈ 0.608 µM) | > 100 mg/L | > 100 mg/L | 100% | 100 mg/L (≈ 122 µM) |  |  | > 100 mg/L | 100% | > 100 mg/L | 100% | 90% | 100% | 100% | 100% | 100% | 100% | 100% | inhibition at 1 µg/mL (Escherichia coli [22]): 100%; Inhibition (Escherichia coli [7]): 100%; inhibition at 1 µg/mL (Staphylococcus aureus [23]): 100%; inhibition at 1 µg/mL (Pseudomonas aeruginosa [26]): 100%; Inhibition (Pseudomonas aeruginosa [12]): 100%; Inhibition (Klebsiella aerogenes [16]): 100%; inhibition at 1 µg/mL (Klebsiella aerogenes [29]): 100%; inhibition at 1 µg/mL (Bacillus subtilis [30]): 100%
CN[C@H](CC(C)C)C(=O)N[C@H]1C(=O)N[C@@H](CC(N)=O)C(=O)N[C@H]2C(=O)N[C@H]3C(=O)N[C@H](C(=O)N[C@H](C(=O)O)c4cc(O)cc(O)c4-c4cc3ccc4O)[C@H](O)c3ccc(c(Cl)c3)Oc3cc2cc(c3O[C@@H]2O[C@H](CO)[C@@H](O)[C@H](O)[C@H]2O[C@H]2C[C@](C)(N)[C@H](O)[C@H](C)O2)Oc2ccc(cc2Cl)[C@H]1O [VANCOMYCIN] |  |  |  |  | > 100 mg/L | 100% | > 100 mg/L | 100% | 100% | > 100 mg/L | 50% | > 100 mg/L | 100% |  | 50% | 100% | 100% | 50% | 50% | 50% | inhibition at 1 µg/mL (Enterococcus faecalis [31]): 100%; inhibition at 1 µg/mL (Streptococcus pneumoniae [32]): 100%; inhibition at 1 µg/mL (Bacillus subtilis [30]): 50%
